From ChEMBL document CHEMBL1821702, “8,8-Dimethyldihydroberberine with improved bioavailability and oral efficacy on obese and diabetic mouse models” (Bioorg Med Chem, 2010)
Calls of active or inactive are those of the source. No cut-off for these calls is given here.

Legend:
Mus musculus [1] = assay: Antidiabetic activity in high fat diet-fed C57BL/6J mouse assessed as decrease in blood glucose level at 250 mg/kg/day, po for 4 weeks measured after 60 mins by intraperitoneal glucose tolerance test; type: functional, organism-based
Outline: (§1)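 High-fat-diet (60 kcal%, 8 weeks) male C57BL/6J mice were randomized by body weight and fed glucose, then dosed orally once daily in cellulose/lactose vehicle. ipGTT was done at 4 weeks: D-glucose 2 g/kg ip, glucometer readings at 0, 15, 30, 60, 90 and 120 min. n = 5–8.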

Mus musculus [2] = assay: Antidiabetic activity in high fat diet-fed C57BL/6J mouse assessed as decrease in blood glucose level at 250 mg/kg/day, po for 4 weeks measured after 120 mins by intraperitoneal glucose tolerance test; type: functional, organism-based; outline: as §1
Mus musculus [3] = assay: Antidiabetic activity in C57BLKS/J-db/db mouse assessed as reduction of fasting blood glucose level at 250 mg/kg/day, po for 5 weeks; type: functional, organism-based
Mus musculus [4] = assay: Antiobese activity in high fat diet-fed C57BL/6J mouse assessed as decrease in plasma triglyceride level at 250 mg/kg/day, po for 6 weeks; type: functional; set-up: scale not given: the % may be the effect or the level left
Outline: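 DIO male C57BL/6J mice received daily oral dosing in cellulose/lactose vehicle for 6 weeks and were killed after the final dose. Plasma and liver triglycerides were measured by triglyceride assay kit, and fat depots were weighed.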

Mus musculus [5] = assay: Antidiabetic activity in high fat diet-fed C57BL/6J mouse assessed as decrease in plasma insulin level at 250 mg/kg/day, po for 4 weeks; type: functional; set-up: scale not given: the % may be the effect or the level left
Outline: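 DIO male C57BL/6J mice (60 kcal% fat diet for 8 weeks) were gavaged daily in 0.5% microcrystalline cellulose/1.6% lactose vehicle. Plasma insulin was determined by ELISA after 4 weeks of treatment. Mean ± SE, n = 5–8.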

Mus musculus [6] = assay: Antiobese activity in C57BLKS/J-db/db mouse assessed as decrease in plasma triglyceride level at 250 mg/kg/day, po […]; type: functional; set-up: scale not given: the % may be the effect or the level left
Outline: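 db/db mice were gavaged once daily in 0.5% microcrystalline cellulose/1.6% lactose vehicle for 6 weeks and killed after the final dose. Plasma triglycerides were measured with a colorimetric triglyceride assay kit.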

Mus musculus [7] = assay: Antidiabetic activity in C57BLKS/J-db/db mouse assessed as decrease in area under curve at 50 mg/kg/day, po for 4 weeks by insulin tolerance test; type: functional; set-up: scale not given: the % may be the effect or the level left
Rattus norvegicus [8] = species on record: Rattus norvegicus; assay: Induction of AMPK phosphorylation in 2 hrs serum starved rat differentiated L6 myotubes after 1 hr
Outline: (§2)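 Fully differentiated L6 myotubes were serum-starved 2 h, then treated 1 h across a dose series. Phospho-AMPK (Thr172) and phospho-ACC (Ser79) were detected by Western blot. Three independent experiments.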

Rattus norvegicus [9] = species on record: Rattus norvegicus; assay: Induction of AMPK-dependent ACC phosphorylation in 2 hrs serum starved rat differentiated L6 myotubes after 1 hr; outline: as §2
L6 [10] = assay: Cytotoxicity against rat L6 cells upto 10 uM after 24 hrs by MTT assay; type: cell-based; conditions: l6, 24 h
Outline: (§3)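 Differentiated L6 myoblasts were exposed to a concentration range of compounds for 24 h at 37 °C. MTT (5 mg/mL) was added for 3 h, formazan was dissolved in DMSO, and absorbance was read at 550 nm against 690 nm reference. Mean of three independent experiments ± SE.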

L6 [11] = assay: Cytotoxicity against rat L6 cells upto 40 uM after 24 hrs by MTT assay; type: cell-based; conditions: l6, 24 h; outline: as §3
L6 [12] = assay: Increase in glucose uptake in rat differentiated L6 myotubes after 1 hr relative to untreated control; type: functional
Outline: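 Fully differentiated L6 myotubes were serum-starved 2 h, then treated with compound for 15 min to 2 h (dose series at 1 h). Glucose uptake was measured relative to DMSO control. Mean of three independent experiments ± SE.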

Q: `CN(C)C(=N)NC(=N)N` [METFORMIN] was tested. Which Activity (Mus musculus [1]) did it give?
A: Active

Q: What about the Activity (Mus musculus [2]) of the same compound?
A: Active

Q: And the Activity (Mus musculus [3])?
A: Active

Q: And the Activity (Mus musculus [4])?
A: 33%

Q: What about the Activity (Mus musculus [5]) of the same compound?
A: 43%

Q: And the Activity (Mus musculus [6])?
A: 23%

Q: And the Activity (Mus musculus [7])?
A: 14%

Q: Which Activity (Rattus norvegicus [8]) does the source give for `CCC1(CC)c2c(ccc(OC)c2OC)CC2=[N+]1CCc1cc3c(cc12)OCO3.[Cl-]` [8,8-Diethyldihydroberberine] here?
A: Dose-dependent effect

Q: And the Activity (Rattus norvegicus [9])?
A: Dose-dependent effect

Q: What about the Activity (L6 [10]) of the same compound?
A: Toxic

Q: With `CCCC1(CCC)c2c(ccc(OC)c2OC)CC2=[N+]1CCc1cc3c(cc12)OCO3.[Cl-]` [8,8-Dipropyldihydroberberine] as the compound, how does the Activity (L6 [11]) read?
A: Non-toxic

Q: What about the Activity (L6 [12]) of the same compound?
A: 62%
